ChEMBL document CHEMBL4513216, “Probing the Open Global Health Chemical Diversity Library for Multistage-Active Starting Points for Next-Generation Antimalarials” (ACS Infect Dis, 2020)

Assay: Toxicity liver stage against HepG2, at 10uM
Format: cell-based
Set-up: test concentration 10 uM, cell line HepG2-A16-CD81EGFP
Details: human, HepG2-A16-CD81EGFP cells; read-out: INHIBITION
Method in brief: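 Uninfected HepG2-A16-CD81EGFP cells, 3 × 10^3 per well, 1536-well, plated on prespotted compound at 10 μM final, parasite-free screening media added to match infected plates; puromycin 10 μM positive, DMSO 0.5% negative; run in parallel with 48 h PbLuc assay at 37 °C, 5% CO2; viability by CellTiter-Glo luminescence, normalized to controls.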

| SMILES | cytotoxicity at 10 µM [%] |
| --- | --- |
| COCCN(C)CCN1CC2(CCN(C3CCSC3)CC2)OC1=O (stereo unspecified) | -2.28 |
| Cc1ccccc1C(CNc1ncnc2c1CCNC2)N(C)C (stereo unspecified) | 5.31 |
| COCc1cccc(CNC(=O)CNc2ccccc2C(C)=O)c1 | 0.529 |
| O=C(CCn1cccn1)N1CCC(c2nnc(-c3ccccn3)o2)CC1 | 0.125 |
| CS(=O)(=O)N1C[C@H]2CC[C@@H](C1)N(C(=O)CCc1n[nH]c3c1CCCC3)C2 | 11 |
| Cc1ncc(S(C)(=O)=O)c(N2Cc3ccccc3C2)n1 | -18.3 |
| CC(C)CNC(=O)CSc1nnc(OC(C)C)s1 | 1.97 |
| Cc1noc(CCCNS(=O)(=O)N2CCCC2c2ccco2)n1 (stereo unspecified) | -7.88 |
| CC(C)C(NC(=O)c1ccc(Cl)cc1Cl)C(=O)Nc1ccn(C)n1 (stereo unspecified) | 1.5 |
| Cc1cc(CNC2(CO)CCOCC2)ccc1Br | 17.4 |
| CN(Cc1ccncc1)C(=O)NCc1cn(-c2ccccc2)nn1 | -55.7 |
| CCN(Cc1ccc2c(c1)OCCO2)C(=O)NC(C)Cn1cccn1 (stereo unspecified) | -10.6 |
| Cn1nc(C2CCN(C(=O)Cc3ccsc3)CC2)c2cccnc21 | -4.9 |
| CCCN1CC2(CCN(C)CC2)CC1C(=O)NCCn1nc(C)nc1C (stereo unspecified) | 2.7 |
| O=C(NCC1(O)CCC1)c1cccc(-n2cccn2)c1 | -2.44 |
| CNc1cc(C2CCCN(C(=O)c3ccc(=O)[nH]n3)C2)ccn1 (stereo unspecified) | -11.8 |
| COc1ccc(F)c(-c2nccn2CCN2CCCC2)c1 | -11.8 |
| CCCOC(=O)N1CCn2nc(-c3nc4ccccc4n3C)cc2C1 | 10.6 |
| CCc1nc(C2CCCN2CC(=O)Nc2c(C)nn(C)c2C)no1 (stereo unspecified) | -31.4 |
| CN(Cc1nnc(-c2ccco2)o1)C1CCCN(c2cccnn2)C1 (stereo unspecified) | -7.39 |
| COc1ncc(C(=O)N2CCC(c3nc(C)n4ccsc34)CC2)cn1 | -17.4 |
| CCCNC(=O)c1cc(Br)c2c(c1)OCCO2 | 9.65 |
| O=C(NCCc1ccccc1)C1CCC(Cn2cnnn2)CC1 (stereo unspecified) | 2.01 |

| SMILES | cytotoxicity at 10 µM [%] |
| --- | --- |
| Cc1ccc2c(c1)C1(CCN(C(=O)C3CC3)CC1)CC2N1CCOCC1 (stereo unspecified) | -128 |
| CCN1CCN(C[C@@H]2CN(c3ncccc3Cl)C[C@@H]2CO)CC1 | -4.81 |
| COc1ccc(OC)c2c(C)cc(N(C)CCO)nc12 | 6.36 |
| OC(CN(Cc1ccccc1)Cc1cccnc1)c1ccco1 (stereo unspecified) | -0.408 |
| Cn1cnc(S(=O)(=O)NCC(O)c2ccc3c(c2)CCO3)c1 (stereo unspecified) | -6.28 |
| Cc1cnn(CC2CN(CCN3CCCC3=O)CCO2)c1 (stereo unspecified) | -9.7 |
| Cc1cnccc1CN(C)C(=O)c1cccc(CCC(C)(C)O)c1 | -3.55 |
| CCOCCn1nc(C2CCNCC2)n(Cc2ccccc2)c1=O | 4.08 |
| CCc1nc(C2CCCN(C(=O)C3=NN(C(C)C)C(=O)CC3)C2)no1 (stereo unspecified) | -7.28 |
| CC[C@@]1(O)CCN(C(=O)c2ccc(-c3cccc(F)c3)cc2)C[C@H]1O | -5.68 |
| CC(C)CCc1cc(C(=O)O)nc2[nH]c(=O)[nH]c(=O)c12 | 4.31 |
| COc1ccccc1S(=O)(=O)N1CCC(Oc2cccnn2)CC1 | -7.33 |
| O=C(NCCCN1CCCC1=O)c1nc(-c2ccc3[nH]ccc3c2)no1 | -3.43 |
| O=C(NCCn1ccnc1)c1cccc(F)c1 | -10 |
| Cc1c(C(=O)NC(C)C)nnn1-c1cccc(C(F)(F)F)c1 | -1.54 |
| Cc1cc(C)n(CC2CN(Cc3nnc(C)o3)CCO2)n1 (stereo unspecified) | -7.95 |
| O=C(Nc1ccnn1Cc1ccccc1Cl)C1CCS(=O)(=O)C1 (stereo unspecified) | -3.95 |
| CN(C)CC(=O)N1CCN(c2cc(N3CCCC3CO)ncn2)CC1 (stereo unspecified) | -4.19 |
| CCc1n[nH]c(C2CN(CCc3ccncc3)CCO2)n1 (stereo unspecified) | 2.17 |
| O=C(CCn1cccn1)N1CCC(C2CCN(c3ncccn3)CC2)C1 (stereo unspecified) | 5.33 |
| CSCC[C@H](NC(C)=O)c1nc(Cc2ccccc2)n[nH]1 | 5.06 |
| COc1nc2c(cc1C(=O)N1CCCOC(Cn3cccn3)C1)CCC2 (stereo unspecified) | -52.1 |
| CCn1cc(CN(C)S(=O)(=O)c2ccc(C(C)C)cc2)cn1 | 20.1 |

| SMILES | cytotoxicity at 10 µM [%] |
| --- | --- |
| CC(C1CC1)N(C)Cc1nnc(-c2ccco2)o1 (stereo unspecified) | -2.14 |
| COC(=O)C(NC(=O)c1ccc(NC2CC2)nc1)c1ccccc1 (stereo unspecified) | -9.88 |
| Cc1ccc(Oc2ccc(NC(=O)NCC3CCOC3)cn2)cc1C (stereo unspecified) | -5.28 |
| Cc1nn(C)c(Cl)c1C1CCCN1C(=O)c1cnccn1 (stereo unspecified) | -4.73 |
| Cc1cnn(C2CN(CC(=O)NCC3(c4ccccc4)CC3)C2)c1 | -10.9 |
| Cc1cn(CC(=O)NC2CCC3(CC2)OCCO3)c2ccccc12 | -1.21 |
| Cc1nc(C)c(CC(=O)N2C[C@@H](C(=O)O)[C@H](c3ccncc3)C2)s1 | -127 |
| Cn1ccc2c(C(=O)N3CC[C@@]4(O)CCCC[C@H]4C3)cccc21 | -42.9 |
| Cn1ccnc1SCCNC1CCN(c2ncccn2)CC1 | -7.63 |
| CS(=O)(=O)N1CCCC1CS(=O)(=O)c1ccccc1 (stereo unspecified) | 1.01 |
| Cc1nc2ccc(C(=O)N(CCC#N)CCC#N)cc2nc1C | -12.8 |
| O=C1c2cccnc2OC(CN2CCOCC2)CN1CC1CC1 (stereo unspecified) | -6.17 |
| CCn1cc(CN2CCCn3nc(CNC(=O)C4CCC4)cc3C2)cn1 | -11.6 |
| O=C(Nc1cc(F)ccc1OCC1CCCO1)c1ccoc1 (stereo unspecified) | 4.43 |
| CCC(CN1CCCC1)n1cncc1-c1cnn(-c2ccc(F)cc2)c1 (stereo unspecified) | 5.29 |
| CC(=O)N1CCC(c2nccnc2C)CC1 | -2.82 |
| CC(C)CN1CC[C@@H]2[C@H](CC1)N(C(=O)c1ccccc1)CCS2(=O)=O | -128 |
| Cn1nc2c(cc1=O)CN(Cc1nc(-c3cccnc3)no1)CC2 | -14.6 |
| CCn1ncnc1C1CC(=O)NCc2nc(N)sc21 (stereo unspecified) | -4.78 |
| CN1CCc2ncc(CNc3cc(N(C)C)ncn3)n2CC1 | 0.749 |
| CC(C)c1nccn1CCCNC(=O)c1ccc(-c2cn[nH]c2)nc1 | -5.84 |
| CC1CCc2[nH]c(=O)c(C(=O)N3CCc4ccccc4C3)cc2C1 (stereo unspecified) | -6.77 |
| CCc1cc(N[C@H]2CCC[C@H]2O)n2nccc2n1 | -4 |

| SMILES | cytotoxicity at 10 µM [%] |
| --- | --- |
| CC(C)C(=O)N1CCCC2(C1)CN(c1nncs1)CCO2 (stereo unspecified) | -104 |
| CCc1ccc(C(=O)NC2CCN(c3ccn(C)n3)C2)o1 (stereo unspecified) | -0.577 |
| CO[C@H]1CN(C(C)C)C[C@@H]1NC(=O)c1cc(COc2ccccc2)[nH]n1 | -2.43 |
| FC(F)(F)c1ccc2nc([C@H]3CCN(C4CCOCC4)C3)[nH]c2c1 | 0.354 |
| Cc1ccc(-c2noc(CCC3CCN(C)CC3)n2)nn1 | -5.79 |
| Cc1csc(N2CCCN(C(=O)c3cnns3)CC2)n1 | 5.92 |
| COCC(C)Nc1ccc(-c2nc(Cc3ccc(F)cc3)no2)cn1 (stereo unspecified) | 7.22 |
| CN(C)Cc1ccnc(C2CCCN2Cc2ccc3ncccc3c2)n1 (stereo unspecified) | 0.026 |
| Cc1noc(C)c1CN1CCN(Cc2nc(C3CC3)no2)CC1 | 31.4 |
| CC(C)C(=O)NCc1ccc(-n2cncn2)nc1 | 0.239 |
| O=C(c1cc(Cn2cnc3ccccc32)on1)N1CCOCC1 | -2.46 |
| O=C(NCC1CC1)C1CN(C(=O)c2cccc(Cl)c2)CC12CCOCC2 (stereo unspecified) | 1.18 |
| O=C(CSCC1CC1)N1CCCC2(CCC(=O)N(CC3CC3)C2)C1 (stereo unspecified) | 3.8 |
| CC(CNC(=O)c1cccc(-n2cccn2)n1)Cn1ccnc1 (stereo unspecified) | 7.73 |
| Cc1cccc(NC(=O)C(C)Nc2cccc(CN3CCOC3=O)c2)c1 (stereo unspecified) | 6.92 |
| Cc1ncc(S(C)(=O)=O)c(N2CCCN(Cc3ccccn3)CC2)n1 | 1.46 |
| O=C(c1cnc(O)cc1O)N1CCCC(CCc2ccccc2F)C1 (stereo unspecified) | -2.24 |
| N#Cc1ccccc1C(=O)NCCC1CN(Cc2ccco2)CCO1 (stereo unspecified) | -7.25 |
| Cc1csc(C(Cc2ccsc2)NC(=O)C2CCN(S(C)(=O)=O)CC2)n1 (stereo unspecified) | -18 |
| O=S(=O)(NCc1ccnc(-n2ccnc2)c1)c1cncc(Cl)c1 | 3.46 |
| COc1ccc(C(=O)NC2CC2)c(OC)c1 | -3.51 |
| Cc1ccc(C(=O)N(C)CC(=O)Nc2cccc(C)n2)cn1 | -21.2 |
| CCc1cc(C)c(C(=O)N2CCCC2CC(=O)c2cnn(C)c2)o1 (stereo unspecified) | 5.22 |

| SMILES | cytotoxicity at 10 µM [%] |
| --- | --- |
| CN(C)CCN1CCO[C@H]2CCN(C(=O)c3cccs3)CC[C@@H]21 | -8.32 |
| Cc1nn(Cc2ccc(C(=O)NCCCN3CCCC3=O)o2)c(C)c1Cl | -10.2 |
| CN(Cc1ccc(F)cc1)C(=O)CN1CCOC(Cn2cncn2)C1 (stereo unspecified) | -4.07 |
| COC(=O)c1cccc(C(=O)N(C)Cc2cccc(O)c2)c1 | 9.85 |
| O=C(CCC1CCCC1)N1CCC(O)(C(F)(F)F)C1 (stereo unspecified) | -0.0394 |
| CCc1nccn1CCC(=O)N1CCCC1c1ccc(F)cc1 (stereo unspecified) | 1.58 |
| Cc1cnn(CCC(=O)Nc2ccc(F)cc2OCC2CC2)c1 | -4.11 |
| COc1cccc(COCC(=O)N2CCCC(n3ccnc3C)C2)c1 (stereo unspecified) | -7.77 |
| CCN1CCC(NC(=O)CN2CCc3c(ncn3C3CC3)C2)CC1 | -4.8 |
| C=Cc1cccc(CN2CCCn3nc(CNS(C)(=O)=O)cc3C2)c1 | 3.15 |
| O=C(C1CCCCC1)N1CCC(c2n[nH]c3nccnc23)CC1 | 4.05 |
| Cc1cn[nH]c1C1CCCCN1C(=O)CCN1CCCCCC1 (stereo unspecified) | 5.7 |
| CN(C)C(=O)N1CC(=O)NCC12CCN(C(=O)c1ccco1)C2 (stereo unspecified) | -0.125 |
| CCc1nc(CN2CCN(C(C)c3nc(C4CC4)no3)CC2)no1 (stereo unspecified) | -9.45 |
| O=C(O)c1cccc(S(=O)(=O)N2CCOc3ccccc32)c1 | -5.92 |
| Cc1ccoc1C(=O)N1CCCC(c2cc(C(F)(F)F)[nH]n2)C1 (stereo unspecified) | 2.4 |
| CNC(=O)N1CC[C@@H]2CN(Cc3cccnc3)S(=O)(=O)[C@@H]2CC1 | 4.4 |
| COCCCC1CCCCN1Cc1cnn(C)c1C1CC1 (stereo unspecified) | -2.52 |
| N#CC(NC(=O)CCCOc1cccnc1)c1ccccc1Cl (stereo unspecified) | 4.26 |
